These results are taken from ChEMBL document CHEMBL1140921, “Discovery of novel Myc-Max heterodimer disruptors with a three-dimensional pharmacophore model” (J Med Chem, 2009).

The term IC50 denotes the concentration that gives 50% inhibition.

Molecules are shown by their SMILES. Activity calls are given as the source filed them. The calls are words filed in the database; no cut-off is given here.

Experiment [1] is described as follows: Inhibition of 6-His tagged recombinant c-Myc353-437 gene binding to Max(S) protein assessed as disruption of heterodimer formation by circular dichroism assay. The method, boiled down:
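Circular dichroism on equimolar c-Myc and Max (1.5 µM each), with helical content read as ellipticity at 222 nm. Compounds were screened at 200 µM (average of three independent trials), then titrated over a concentration range. The fitted Kcomp was multiplied by the independently determined c-Myc–Max dissociation constant to estimate affinity for c-Myc monomer. Triplicate.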
In general terms: Circular dichroism is widely used to follow secondary structure.

In another experiment the test system is HL-60. The experiment can be described thus: Cytotoxicity against human HL60 cells by MTS assay. It is filed as functional, cell-based. The gist of the method:
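HL60 cell growth dose-response profiles; IC50 calculated from the profile on day 5 after compound addition.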
For orientation: Formazan colour is commonly taken as a measure of viable cells.

Experiment [2] in a line: Cytotoxicity against rat c-Myc knockout KO-HMG cells overexpressing HMGA1b by MTS assay. The experiment is classed as cell-based.

For `CCCCOC(=O)CCN1C(=O)/C(=C/c2ccc(CC)cc2)SC1=S`, the IC50 in experiment [1] came out at 10 µM.
In the case of `O=C1NC(=S)S/C1=C\c1ccc(Cl)cc1`, the IC50 in experiment [1] came to 41 µM.
On the same count and under the same terms, for `CCCN1C(=O)/C(=C/c2ccc(CC)cc2)SC1=S` the value was 4.6 µM.
For the molecule `CCc1ccc(/C=C2\SC(=S)NC2=O)cc1`, the IC50 was determined as 49 µM in experiment [1] and 35 µM with HL-60.
Take `O=C1NC(=S)S/C1=C\c1ccc(O)c(O)c1`: the IC50 in experiment [1] is 23 µM.
On to `Cc1ccc(C)c(OCN2Cc3ccccc3C2C=O)c1` (stereo not drawn), for which the figures for the IC50 (in the experiment with HL-60; in experiment [2]) were 15 µM and over 35 µM, respectively.
With `CN(C)c1ccc(/C=C2\SC(=S)NC2=O)cc1`, in experiment [1], the result was inactive.
On the same count and under the same terms, for `O=C1NC(=S)S/C1=C\c1ccc(O)cc1` the value was “inactive”.
For the molecule `CC(C)c1ccc(/C=C2\SC(=S)NC2=O)cc1`, in experiment [1], the IC50 was determined as 38 µM.
As for `CCc1ccc(OCC(=O)Nc2ccc(C)cc2Br)cc1`, the IC50 in the experiment on HL-60 was 23 µM; in experiment [2], over 55 µM.
